The values below come from ChEMBL document CHEMBL4043303, “Development of Novel Melanocortin Receptor Agonists Based on the Cyclic Peptide Framework of Sunflower Trypsin Inhibitor-1” (J Med Chem, 2018).

A short description of series [1]: Solubility of the compound in water at 1 mM. It counts as physicochemical. Particulars: buffer, 1000 µM.
The target of series [2] is T1, Melanocyte-stimulating hormone receptor (Homo sapiens, UniProt Q01726). Briefly: Agonist activity at human MC1R expressed in low doxycyclin-treated HEK293 cell membranes assessed as increase in cAMP production after 45 mins by HTRF method. It counts as functional, cell-based. For orientation: Cyclic AMP is a second messenger, typically raised through Gs and lowered through Gi signalling.
T1 sequence (Q01726 whole entry, looked up): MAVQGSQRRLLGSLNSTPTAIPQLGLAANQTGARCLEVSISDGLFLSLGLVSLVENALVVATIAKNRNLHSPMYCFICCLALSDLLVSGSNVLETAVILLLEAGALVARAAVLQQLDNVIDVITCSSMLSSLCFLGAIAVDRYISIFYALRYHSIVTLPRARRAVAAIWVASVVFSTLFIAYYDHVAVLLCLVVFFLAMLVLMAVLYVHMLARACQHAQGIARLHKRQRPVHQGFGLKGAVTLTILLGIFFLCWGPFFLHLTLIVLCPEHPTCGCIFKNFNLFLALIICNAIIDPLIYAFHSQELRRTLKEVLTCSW

In series [3] the target is T2, Melanocortin receptor 4 (Homo sapiens, UniProt P32245). Briefly: Agonist activity at human MC4R expressed in low doxycyclin-treated HEK293 cell membranes assessed as increase in cAMP production after 45 mins by HTRF method. It counts as functional, cell-based. A digest of the protocol:
(§1)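 T-REx-293 cells stably expressing doxycycline-inducible human MC1R, MC3R or MC4R; expression induced 24 h with 0.1 ng/mL (low) or 10 ng/mL (high, MC4R only) doxycycline. 1000 cells/well in HBSS, 20 mM HEPES pH 7.4, 0.1% BSA, 1 mM IBMX; stimulated at 37 °C. Time-resolved FRET cAMP read-out normalized to NDP-α-MSH maximum.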

Series [4] concerns the target T1, Melanocyte-stimulating hormone receptor. Briefly: Displacement of [125I]-NDP-alpha-MSH from human MC1R LBD expressed in HEK293 cell membranes incubated for 16 to 23 hrs in dark by scintillation proximity assay. Also noted: concentration or dose not given beside the values. The note with it: concentration not given here. A general note: Displacement assays read how much labelled ligand stays bound in the presence of the test substance.

Series [5] concerns the target T3, Melanocortin receptor 3 (Homo sapiens, UniProt P41968). Description: Agonist activity at human MC3R expressed in low doxycyclin-treated HEK293 cell membranes assessed as increase in cAMP production after 45 mins by HTRF method. It counts as functional, cell-based. Set-up: concentration or dose not given beside the values. A digest of the protocol: as §1
The target of series [6] is T3, Melanocortin receptor 3. Description: Displacement of [125I]-NDP-alpha-MSH from human MC3R LBD expressed in HEK293 cell membranes incubated for 16 to 23 hrs in dark by scintillation proximity assay. Also noted: concentration or dose not given beside the values. The note with it: concentration not given here.
The target in series [7] is T2, Melanocortin receptor 4. Description: Agonist activity at human MC4R expressed in high doxycyclin-treated HEK293 cell membranes assessed as increase in cAMP production after 15 mins by HTRF method. It counts as functional, cell-based. In short, it runs like this:
as §1

In series [8] the target is T2, Melanocortin receptor 4. Description: Displacement of [125I]-NDP-alpha-MSH from human MC4R LBD expressed in HEK293 cell membranes incubated for 16 to 23 hrs in dark by scintillation proximity assay. Also noted: concentration or dose not given beside the values. The note with it: concentration not given here.
For series [9], the target named is Melanocortin receptor 5 (Homo sapiens, UniProt P33032). Description: Displacement of [125I]-NDP-alpha-MSH from human MC5R LBD expressed in HEK293 cell membranes incubated for 16 to 23 hrs in dark by scintillation proximity assay. Also noted: concentration or dose not given beside the values. Particulars: concentration not given here.
Melanocortin receptor 5, sequence (P33032 whole entry, the tested form may be a part): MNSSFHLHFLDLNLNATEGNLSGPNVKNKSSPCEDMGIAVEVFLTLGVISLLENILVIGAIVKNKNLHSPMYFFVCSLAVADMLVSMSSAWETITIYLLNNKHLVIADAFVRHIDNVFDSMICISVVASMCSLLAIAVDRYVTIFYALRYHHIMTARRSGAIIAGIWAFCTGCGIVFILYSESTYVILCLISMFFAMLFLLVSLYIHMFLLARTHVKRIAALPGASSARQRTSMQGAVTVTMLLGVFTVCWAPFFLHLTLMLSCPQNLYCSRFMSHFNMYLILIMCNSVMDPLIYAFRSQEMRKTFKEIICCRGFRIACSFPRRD

Structures are written as SMILES.

T3 sequence (P41968 whole entry, the tested form may be a part): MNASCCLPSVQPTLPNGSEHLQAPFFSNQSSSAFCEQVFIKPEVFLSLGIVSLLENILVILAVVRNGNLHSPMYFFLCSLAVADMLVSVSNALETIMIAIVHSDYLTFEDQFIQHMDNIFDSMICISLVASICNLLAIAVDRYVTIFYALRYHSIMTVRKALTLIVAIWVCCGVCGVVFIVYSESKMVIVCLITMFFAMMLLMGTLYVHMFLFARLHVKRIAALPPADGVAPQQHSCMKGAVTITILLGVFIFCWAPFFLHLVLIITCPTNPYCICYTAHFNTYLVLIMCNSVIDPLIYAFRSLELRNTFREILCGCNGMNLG
T2 sequence (P32245 whole entry): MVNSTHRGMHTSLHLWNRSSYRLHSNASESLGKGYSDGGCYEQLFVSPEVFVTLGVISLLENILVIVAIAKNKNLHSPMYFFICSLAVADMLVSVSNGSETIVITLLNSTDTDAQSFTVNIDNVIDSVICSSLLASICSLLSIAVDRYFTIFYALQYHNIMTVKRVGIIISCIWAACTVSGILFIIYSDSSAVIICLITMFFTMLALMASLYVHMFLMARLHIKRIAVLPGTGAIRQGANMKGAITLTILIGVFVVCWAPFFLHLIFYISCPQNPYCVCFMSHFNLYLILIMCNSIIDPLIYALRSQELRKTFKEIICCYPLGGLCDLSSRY

For `CC[C@H](C)[C@@H]1NC(=O)[C@@H]2CCCN2C(=O)[C@@H]2CCCN2C(=O)[C@H]([C@@H](C)CC)NC(=O)[C@H](CO)NC(=O)[C@H](C)NC(=O)[C@H]([C@@H](C)O)NC(=O)[C@@H]2CSSC[C@H](NC1=O)C(=O)N(C)[C@@H](Cc1cnc[nH]1)C(=O)N[C@H](Cc1ccccc1)C(=O)N[C@@H](CCCNC(=N)N)C(=O)N[C@@H](Cc1c[nH]c3ccccc13)C(=O)N[C@@H](CCCNC(=N)N)C(=O)N2`, the solubility entry in series [1] was “Soluble”.
As a reminder, the inhibition is the drop in the measured response relative to a control, in per cent. As to `CC[C@H](C)[C@@H]1NC(=O)[C@@H]2CCCN2C(=O)[C@H](Cc2c[nH]c3ccccc23)NC(=O)[C@H](CCCNC(=N)N)NC(=O)[C@@H](Cc2ccccc2)NC(=O)[C@H](Cc2cnc[nH]2)N(C)C(=O)[C@H]([C@@H](C)O)NC(=O)[C@@H]2CSSC[C@H](NC1=O)C(=O)N[C@@H](Cc1ccccc1)C(=O)N1CCC[C@H]1C(=O)N[C@@H](CC(=O)O)C(=O)NCC(=O)N[C@@H](CCCNC(=N)N)C(=O)N2`, the Activity in series [2], in series [3], in series [5] and in series [7] was 100% each time. Moreover, in series [1], the solubility result is on record as “Soluble”. Also, the inhibition in [4], in [6], in series [8] and in [9] was 100% in each case.
Turning to `CC[C@H](C)[C@@H]1NC(=O)[C@@H]2CCCN2C(=O)[C@@H]2CCCN2C(=O)[C@H]([C@@H](C)CC)NC(=O)[C@H](CO)NC(=O)[C@H](C)NC(=O)[C@H]([C@@H](C)O)NC(=O)[C@@H]2CSSC[C@H](NC1=O)C(=O)N[C@@H](Cc1cnc[nH]1)C(=O)N[C@H](Cc1ccccc1)C(=O)N(C)[C@@H](CCCNC(=N)N)C(=O)N[C@@H](Cc1c[nH]c3ccccc13)C(=O)N[C@@H](CCCNC(=N)N)C(=O)N2`, in series [1], the solubility result was “Soluble”.
On to `CC[C@H](C)[C@@H]1NC(=O)[C@@H]2CCCN2C(=O)[C@@H]2CCCN2C(=O)[C@H]([C@@H](C)CC)NC(=O)[C@H](CO)NC(=O)[C@H](C)NC(=O)[C@H]([C@H](C)O)NC(=O)[C@@H]2CSSC[C@H](NC1=O)C(=O)N(C)[C@@H](Cc1cnc[nH]1)C(=O)N[C@H](Cc1ccccc1)C(=O)N(C)[C@@H](CCCNC(=N)N)C(=O)N[C@@H](Cc1c[nH]c3ccccc13)C(=O)N[C@@H](CCCNC(=N)N)C(=O)N2`, for which the Activity in series [2], in series [3], in series [5] and in series [7] was 100% each time. Moreover, the inhibition in series [4], in series [6], in series [8] and in series [9] was 100% each time.
`CC[C@H](C)[C@@H]1NC(=O)[C@@H]2CCCN2C(=O)[C@@H]2CCCN2C(=O)[C@H]([C@@H](C)CC)NC(=O)[C@H](CO)NC(=O)[C@H](C)NC(=O)[C@H]([C@@H](C)O)NC(=O)[C@@H]2CSSC[C@H](NC1=O)C(=O)N[C@@H](Cc1c[nH]cn1)C(=O)N[C@H](Cc1ccccc1)C(=O)N(C)[C@@H](CCCNC(=N)N)C(=O)N(C)[C@@H](Cc1c[nH]c3ccccc13)C(=O)N[C@@H](CCCNC(=N)N)C(=O)N2`: in series [1], the solubility entry is “Soluble”.
Same read-out and setting: under `CC[C@H](C)[C@@H]1NC(=O)[C@@H]2CCCN2C(=O)[C@@H]2CCCN2C(=O)[C@H]([C@@H](C)CC)NC(=O)[C@H](CO)NC(=O)[C@H](C)NC(=O)[C@H]([C@@H](C)O)NC(=O)[C@@H]2CSSC[C@H](NC1=O)C(=O)N(C)[C@@H](Cc1cnc[nH]1)C(=O)N[C@H](Cc1ccccc1)C(=O)N[C@@H](CCCNC(=N)N)C(=O)N(C)[C@@H](Cc1c[nH]c3ccccc13)C(=O)N[C@@H](CCCNC(=N)N)C(=O)N2` stands “Soluble”.
Take `CC[C@H](C)[C@@H]1NC(=O)[C@@H]2CCCN2C(=O)[C@@H]2CCCN2C(=O)[C@H]([C@@H](C)CC)NC(=O)[C@H](CO)NC(=O)[C@H](C)NC(=O)[C@H]([C@@H](C)O)NC(=O)[C@@H]2CSSC[C@H](NC1=O)C(=O)N[C@@H](Cc1cnc[nH]1)C(=O)N[C@H](Cc1ccccc1)C(=O)N[C@@H](CCCNC(=N)N)C(=O)N(C)[C@@H](Cc1c[nH]c3ccccc13)C(=O)N[C@@H](CCCNC(=N)N)C(=O)N2`: the solubility entry in series [1] is “Soluble”.
Take `CC[C@H](C)[C@@H]1NC(=O)[C@@H]2CCCN2C(=O)[C@@H]2CCCN2C(=O)[C@H]([C@@H](C)CC)NC(=O)[C@H](CO)NC(=O)[C@H](C)NC(=O)[C@H]([C@@H](C)O)NC(=O)[C@@H]2CSSC[C@H](NC1=O)C(=O)N[C@@H](Cc1cnc[nH]1)C(=O)N[C@H](Cc1ccccc1)C(=O)N[C@@H](CCCNC(=N)N)C(=O)N[C@@H](Cc1c[nH]c3ccccc13)C(=O)N[C@@H](CCCNC(=N)N)C(=O)N2`: the solubility entry in series [1] was “Soluble”.
Consider `CC[C@H](C)[C@@H]1NC(=O)[C@@H]2CCCN2C(=O)[C@@H]2CCCN2C(=O)[C@H]([C@@H](C)CC)NC(=O)[C@H](CO)NC(=O)[C@H](C)NC(=O)[C@H]([C@H](C)O)NC(=O)[C@@H]2CSSC[C@H](NC1=O)C(=O)N(C)[C@@H](Cc1cnc[nH]1)C(=O)N[C@H](Cc1ccccc1)C(=O)N(C)[C@@H](CCCNC(=N)N)C(=O)N(C)[C@@H](Cc1c[nH]c3ccccc13)C(=O)N[C@@H](CCCNC(=N)N)C(=O)N2`, for which the Activity in series [2], in series [3], in series [5] and in series [7] was 100% each time. Besides, the inhibition in series [4], in series [6], in series [8] and in series [9] was 100% throughout.
Consider `CC[C@H](C)[C@@H]1NC(=O)[C@@H]2CCCN2C(=O)[C@@H]2CCCN2C(=O)[C@H]([C@@H](C)CC)NC(=O)[C@H](CO)NC(=O)[C@H](C)NC(=O)[C@H]([C@@H](C)O)NC(=O)[C@@H]2CSSC[C@H](NC1=O)C(=O)N(C)[C@@H](Cc1cnc[nH]1)C(=O)N[C@H](Cc1ccccc1)C(=O)N(C)[C@@H](CCCNC(=N)N)C(=O)N[C@@H](Cc1c[nH]c3ccccc13)C(=O)N[C@@H](CCCNC(=N)N)C(=O)N2`, for which the solubility result in [1] is on record as “Soluble”.
The same measure, in the same setting: for `CC[C@H](C)[C@@H]1NC(=O)[C@@H]2CCCN2C(=O)[C@@H]2CCCN2C(=O)[C@H]([C@@H](C)CC)NC(=O)[C@H](CO)NC(=O)[C@H](C)NC(=O)[C@H]([C@@H](C)O)NC(=O)[C@@H]2CSSC[C@H](NC1=O)C(=O)N(C)[C@@H](Cc1cnc[nH]1)C(=O)N[C@H](Cc1ccccc1)C(=O)N(C)[C@@H](CCCNC(=N)N)C(=O)N(C)[C@@H](Cc1c[nH]c3ccccc13)C(=O)N[C@@H](CCCNC(=N)N)C(=O)N2` the value was “Soluble”.
Take `CC[C@H](C)[C@@H]1NC(=O)[C@@H]2CCCN2C(=O)[C@@H]2CCCN2C(=O)[C@H]([C@@H](C)CC)NC(=O)[C@H](CO)NC(=O)[C@H](C)NC(=O)[C@H]([C@H](C)O)NC(=O)[C@@H]2CSSC[C@H](NC1=O)C(=O)N[C@@H](Cc1cnc[nH]1)C(=O)N[C@H](Cc1ccccc1)C(=O)N[C@@H](CCCNC(=N)N)C(=O)N(C)[C@@H](Cc1c[nH]c3ccccc13)C(=O)N[C@@H](CCCNC(=N)N)C(=O)N2`: the Activity in [2], in series [3], in [5] and in [7] was 100% throughout. In addition, the inhibition in series [4], in series [6], in series [8] and in series [9] was 100% in each case.
With `CC[C@H](C)[C@@H]1NC(=O)[C@@H]2CCCN2C(=O)[C@@H]2CCCN2C(=O)[C@H]([C@@H](C)CC)NC(=O)[C@H](CO)NC(=O)[C@H](C)NC(=O)[C@H]([C@H](C)O)NC(=O)[C@@H]2CSSC[C@H](NC1=O)C(=O)N(C)[C@@H](Cc1cnc[nH]1)C(=O)N[C@H](Cc1ccccc1)C(=O)N[C@@H](CCCNC(=N)N)C(=O)N(C)[C@@H](Cc1c[nH]c3ccccc13)C(=O)N[C@@H](CCCNC(=N)N)C(=O)N2`, the Activity in series [2], in series [3], in series [5] and in [7] was 100% in each case. The inhibition in [4], in series [6], in [8] and in series [9] was 100% each time.
As to `CC[C@H](C)[C@@H]1NC(=O)[C@@H]2CCCN2C(=O)[C@@H]2CCCN2C(=O)[C@H]([C@@H](C)CC)NC(=O)[C@H](CO)NC(=O)[C@H](C)NC(=O)[C@H]([C@H](C)O)NC(=O)[C@@H]2CSSC[C@H](NC1=O)C(=O)N(C)[C@@H](Cc1cnc[nH]1)C(=O)N[C@H](Cc1ccccc1)C(=O)N[C@@H](CCCNC(=N)N)C(=O)N[C@@H](Cc1c[nH]c3ccccc13)C(=O)N[C@@H](CCCNC(=N)N)C(=O)N2`, the Activity in [2], in series [3], in [5] and in series [7] was 100% each time. Besides, the inhibition in series [4], in [6], in series [8] and in series [9] was 100% each time.
